Published values pooled from the literature.
Target: High affinity nerve growth factor receptor (NTRK1, Homo sapiens, UniProt P04629)

For `CN1CC(Oc2cnc(C#N)cc2-c2ccn3nc(NC(=O)C4CC4)cc3c2)C1`, the inhibition was 5% (enzyme activity; inhibitor; 1 µM).
`CCCS(=O)(=O)Nc1ccc(F)c(C(=O)c2c[nH]c3ncc(-c4ccc(Cl)cc4)cc23)c1F` gave an inhibition of less than 10% (enzyme activity; inhibitor; 1 µM).
The inhibition of `COc1cc(C)c(Sc2cnc(NC(=O)c3ccc(N4CCN(CCCCCCCNC(=O)COc5cccc6c5C(=O)N(C5CCC(=O)NC5=O)C6=O)CC4)cc3)s2)cc1C(=O)N1CCN(C(C)=O)CC1` (stereo not drawn) is reported as greater than 90% (binding; 1 µM).
`O=C(Nc1cccc(C(=O)Nc2ccc3[nH]ncc3c2)c1)Nc1cccc(C(F)(F)F)c1` has an inhibition of 67.4% (enzyme activity; inhibitor; FRET; 1 µM).
`CCN(CC)CCNC(=O)c1c(C)[nH]c(/C=C2\C(=O)Nc3ccc(F)cc32)c1C` has an inhibition of 99% (enzyme activity; inhibitor; 10 µM).
For `CNC(=O)c1ccccc1Nc1cc(Nc2ccc(N3CCOCC3)cc2OC)ncc1C(F)(F)F`, the inhibition was greater than 50% (enzyme activity; inhibitor; 1 µM).
`CN(C)C1CCN(CC#Cc2nn(C3CCCC3)c3nc(NCc4ccccc4)ncc23)C1` (stereo not drawn) has an inhibition of 6% (enzyme activity; inhibitor; FRET; 0.1 µM).
`CN1CCN(CC(=O)Nc2cccc(C(=O)Nc3ccc4[nH]ncc4c3)c2)CC1` gave an inhibition of 14.1% (enzyme activity; inhibitor; FRET; 1 µM).
For `COc1cc2ncnc(Nc3ccc(Oc4ccccc4)cc3C)c2cc1OC`, the inhibition was 9% (enzyme activity; inhibitor; 1 µM).
For `O=C(Nc1ccc(C(F)(F)F)cc1)Nc1cccc(C(=O)Nc2ccc3[nH]ncc3c2)c1`, the inhibition was 74% (enzyme activity; inhibitor; FRET; 1 µM).
`Cc1ccc(Nc2nccc(N(C)c3ccc4c(C)n(C)nc4c3)n2)cc1S(N)(=O)=O` has an inhibition of 79% (enzyme activity; inhibitor; 10 µM).
For `O=C(Nc1ccc(OC(F)(F)F)cc1)Nc1cccc(C(=O)Nc2ccc3[nH]ncc3c2)c1`, the inhibition was 69.2% (enzyme activity; inhibitor; FRET; 1 µM).
For `CNCc1ccc(-c2cc(-c3nc(-c4ccc(S(=O)(=O)C(C)C)cc4)cnc3N)on2)cc1`, the inhibition was 13% (enzyme activity; inhibitor; 0.4 µM).
The inhibition of `CNC(=O)c1cc(Oc2ccc(NC(=O)Nc3ccc(Cl)c(C(F)(F)F)c3)cc2)ccn1` is reported as 36% (enzyme activity; inhibitor; 0.3 µM).
`O=C(Nc1ccccc1)Nc1cccc(C(=O)Nc2ccc3[nH]ncc3c2)c1` has an inhibition of 33.2% (enzyme activity; inhibitor; FRET; 1 µM).
